This is an account of results in ChEMBL document CHEMBL2407014, “Suberoylanilide hydroxamic acid, a histone deacetylase inhibitor, induces the production of anti-inflammatory cyclodepsipeptides from Beauveria felina” (J Nat Prod, 2013).

Data set [1] is described as follows: Cytotoxicity against human neutrophils by LDH release assay. The format is cell-based. Particulars: neutrophil.
The nature of data set [2]: Antiinflammatory activity in human neutrophils assessed as inhibition of FMLP-induced superoxide anion production treated 5 mins before FMLP addition measured after 10 mins. The format is functional, cell-based. The conditions noted are these: Neutrophil. A digest of the protocol: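 Neutrophils from healthy adult donors' venous blood (dextran sedimentation, Ficoll centrifugation), with 0.5 mg/mL ferricytochrome c and 1 mM Ca²⁺, equilibrated 37 °C 2 min, compound 5 min, cytochalasin B (1 μg/mL) 3 min, then FMLP 100 nM for 10 min. SOD-inhibitable (100 U/mL) ferricytochrome c reduction read continuously at 550 nm; IC50 as 50% inhibition concentration.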

The nature of data set [3]: Antiinflammatory activity in human neutrophils assessed as inhibition of FMLP-induced elastase release treated 5 mins before FMLP addition. The format is functional, cell-based. The conditions noted are these: Neutrophil. An outline of the steps: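 Neutrophils (6 × 10⁵/mL) with MeO-Suc-Ala-Ala-Pro-Val-p-nitroanilide substrate (100 μM), equilibrated 37 °C 2 min, compound 5 min, then activated with FMLP (100 nM)/cytochalasin B (0.5 μg/mL). Absorbance at 405 nm monitored continuously; results as percentage of initial elastase rate; IC50 as concentration giving 50% inhibition.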

Starred links: 1 amine or outer side, 2 acyl side, 3 side chain; linkers in the order of their positions; H or OH if unused. Non-standard residues stand in square brackets, D forms with d. Residues, ends and D or L forms follow the SMILES beside them. ξ: configuration not given here. X1 = C[C@H]1CCN([*:1])[C@@H]1C(=O)[*:2]; X2 = CC1CCN([*:1])[C@@H]1C(=O)[*:2]; Hica(2S) = CC(C)C[C@H](O)C(=O)O; ξLac(3-iPr) = CC(C)CC(O)C(=O)O; NMeV = CN[C@H](C(=O)O)C(C)C; βAla = NCCC(=O)O

With `CC(C)C[C@@H]1OC(=O)CCNC(=O)[C@H](C(C)C)N(C)C(=O)[C@H](C(C)C)NC(=O)[C@H](Cc2ccccc2)NC(=O)[C@@H]2CCCN2C1=O` (cyclo(FV[NMeV][βAla][Hica(2S)]P)), the Activity entry in data set [1] is listed as “Non-toxic”. In addition, the half-inhibitory concentration (IC50) in data set [2] came to 10 µM.

For `CC(C)C[C@@H]1OC(=O)CCNC(=O)[C@H](C(C)C)N(C)C(=O)[C@H](C(C)C)NC(=O)[C@H](Cc2ccccc2)NC(=O)[C@@H]2[C@@H](C)CCN2C1=O` (cyclo(FV[NMeV][βAla][Hica(2S)][X1])), the Activity result in data set [1] is given as “Non-toxic”. For the same compound, the values for the IC50 in data set [2] and in data set [3] were 10.9 µM and 10 µM, respectively.

For `O=c1c(-c2ccc(O)cc2)coc2cc(O)cc(O)c12` [GENISTEIN], the concentration for half-maximal inhibition (IC50) in data set [2] was found to be 0.69 µM; in data set [3], 6.72 µM.

With `CC[C@H](C)[C@@H]1NC(=O)[C@@H]2[C@@H](C)CCN2C(=O)[C@@H](CC(C)C)OC(=O)CCNC(=O)[C@H](C)N(C)C(=O)[C@H](C(C)C)N(C)C1=O` [ROSEOCARDIN], the Activity entry in data set [1] is given as “Non-toxic”. In addition, the IC50 in data set [3] is 15.1 µM.

Take `CC(C)CC1OC(=O)CCNC(=O)[C@H](C(C)C)N(C)C(=O)[C@H](C(C)C)N(C)C(=O)[C@H](Cc2ccccc2)NC(=O)[C@@H]2CCCN2C1=O` (stereo not given in full) [ISARIDIN E] (cyclo(F[NMeV][NMeV][βAla][ξLac(3-iPr)]P)): in data set [1], the Activity result was “Non-toxic”. In addition, the values for the IC50 in data set [2] and in data set [3] were 12.2 µM and 12.8 µM, respectively.

As to `CC(C)CC1OC(=O)CCNC(=O)[C@H](C(C)C)N(C)C(=O)[C@H](C(C)C)N(C)C(=O)[C@H](Cc2ccccc2)NC(=O)[C@@H]2C(C)CCN2C1=O` (stereo not given in full) [ISARIDIN C2] (cyclo(F[NMeV][NMeV][βAla][ξLac(3-iPr)][X2])), the Activity result in data set [1] was “Non-toxic”. The half-maximal inhibitory concentration (IC50) is 10.1 µM in data set [2] and 12.1 µM in data set [3].
